# Measurements from different studies.
# Target: Sodium-dependent serotonin transporter (SLC6A4, Homo sapiens, UniProt P31645)
Compound,observed,method,notes,quantity,result
CC(C)c1nc2cc(OCCCCN3CCN(c4cccc5c4OCCO5)CC3)ccc2s1,ligand displacement,radioligand,,Ki,0.33 µM
CCn1c(-c2nc3cc(C(=O)N4CCC[C@@H](N)C4)cc(OC)c3n2C)cc2cccnc21,transporter uptake,,,IC50,39.8 µM
Cc1ccc2cccc(N3CCN(CCCCOc4ccc5sc(C(C)C)nc5c4)CC3)c2n1,ligand displacement,radioligand,,Ki,0.48 µM
CCn1c(-c2nc3ccc(C(=O)N4CCCC(N)C4)cc3n2C)cc2ccccc21 (stereo not shown),transporter uptake,,,IC50,20 µM
CCCOC(=O)[C@@]12C[C@@H]1[C@@H](n1cnc3c(NC)nc(C#Cc4ccc(Cl)s4)nc31)[C@H](O)[C@@H]2O,ligand displacement,radioligand,cell membranes,Ki,> 10 µM
CC(=O)N1C[C@H](CCN2CCC(c3c[nH]c4cc(Cl)ccc34)CC2)c2ccccc21,ligand displacement,radioligand,cell membranes,IC50,0.36 µM
CNc1nc2cc(OCCCCN3CCC(c4cccc(Cl)c4Cl)CC3)ccc2s1,ligand displacement,radioligand,,Ki,0.062 µM
CCN(CC)c1ccc(C2Nc3ccc(C(=O)c4ccccc4)cc3NC3=C2C(=O)CC(C)(C)C3)cc1 (stereo not shown),cell-free assay,radioligand,,Ki,> 10 µM
CCCCN1CCC(COC(=O)c2ccc(N)c(OCF)c2)CC1,cell-free assay,radioligand,,Ki,> 10 µM
CCC(C)C(=O)[C@]12C(=O)[C@](CC=C(C)C)(C[C@H](CC=C(C)C)[C@@]1(C)CCC=C(C)C)C(=O)C(CC=C(C)C)=C2O (stereo partly shown),ligand displacement,radioligand,cell membranes,Ki,34 µM
